The record followed here is ChEMBL document CHEMBL1140013, “The 1,4-naphthoquinone scaffold in the design of cysteine protease inhibitors” (Bioorg Med Chem, 2007).

The source made the active and inactive calls. The calls are words filed in the database; no cut-off is given here.

In test [1] the target is Pancreatic elastase (Sus scrofa) (UniProt P08419+P00772). Put plainly: Inhibition of pig pancreatic elastase. The test is classed as protein assay. In a few lines: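 Porcine pancreatic elastase (50 µM stock) was incubated with inhibitor (DMSO stock) in 0.1 M Hepes pH 7.2 for up to 2 h. Timed aliquots were assayed on Suc-Ala-Ala-Ala-4-nitroanilide, following absorbance at 390 nm for 50 s.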

For another test, the target named is Cathepsin B (Bos taurus) (UniProt P07688). The test is described as follows: Inhibition of bovine spleen cathepsin B. The method in brief:
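Cathepsin B (10 U/mL) was activated 15 min at 25 °C in 20 mM sodium acetate pH 5.0 with 1.0 mM EDTA and 30 mM DTT. It was then pre-incubated with inhibitor (DMSO stock) in acetate/EDTA buffer (Kitz–Wilson method). Aliquots were assayed on Z-S-Lys-ONp with 2.0 mM DTT, following p-nitrophenol at 326 nm for 3 min at 25 °C. k_obs came from ln(v/v0) versus time, using 4–6 inhibitor concentrations.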

Test [2] concerns the target T1, Papain (Carica papaya) (UniProt P00784).
T1 sequence (whole entry): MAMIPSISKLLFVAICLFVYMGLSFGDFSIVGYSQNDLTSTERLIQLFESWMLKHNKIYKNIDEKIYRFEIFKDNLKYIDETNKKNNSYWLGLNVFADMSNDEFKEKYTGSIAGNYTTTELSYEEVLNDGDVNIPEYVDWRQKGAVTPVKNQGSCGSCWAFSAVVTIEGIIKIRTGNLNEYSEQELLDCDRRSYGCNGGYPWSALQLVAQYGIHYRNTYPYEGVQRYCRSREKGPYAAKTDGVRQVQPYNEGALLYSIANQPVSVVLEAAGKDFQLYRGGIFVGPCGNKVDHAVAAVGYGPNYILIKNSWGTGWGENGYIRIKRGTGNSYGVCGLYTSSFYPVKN
Put plainly: Inhibition of papain at 65 uM after 30 mins. In a few lines:
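Papain activated 30 min at 25 °C in 50 mM potassium phosphate pH 7.0 with 2.5 mM EDTA and 2.0 mM DTT. Inhibitor in DMSO added to the enzyme in EDTA-only buffer, with control incubations run in parallel. Aliquots went into BAPA substrate in buffer with EDTA and DTT. p-Nitroaniline release read at 410 nm for 4 min at 25 °C.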

Test [3] has as its target T1, Papain (Carica papaya). The test is described as follows: Inhibition of papain at 1.3 mM after 20 mins. In a few lines: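 Papain was pre-incubated with inhibitor at 1.3 mM for 20 min. Residual activity on BAPA was read at 410 nm and reported as % inhibition.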

As usually defined, the inhibition is how much of the control response was suppressed.

For the compound `CCOC(=O)[C@H](Cc1ccccc1)NC1=CC(=O)c2ccccc2C1=O`, the outcome in test [1] was inactive.

Regarding `O=C1C(Cl)=C(N2CCOCC2)C(=O)c2ccccc21`, the result in test [1] was inactive. In the case of `CC(C)CCNC(=O)[C@H](CC(C)C)NC1=CC(=O)c2ccccc2C1=O`, the outcome in test [1] was inactive. Same read-out and setting: as for `CCOC(=O)[C@H](Cc1ccccc1)NC1=C(Br)C(=O)c2ccccc2C1=O`, the entry is “inactive”. The same measure, in the same setting: as for `CC1=CC(=O)c2c(C)ccc(C)c2C1=O`, the entry is “inactive”.

For `CCOC1=CC(=O)c2ccccc2C1=O`, on Cathepsin B (Bos taurus), the Kinact was 797 µM. Further, the outcome in test [1] was inactive. For `CCOC(=O)CNC1=CC(=O)c2ccccc2C1=O`, in that order: 14 µM and “inactive”.

With `O=C1C(Cl)=C(Cl)C(=O)c2ccccc21`, in test [1], the outcome was inactive. `O=C1C=CC(=O)c2ccccc21`: the inhibition against Papain (Carica papaya) [2] came out at 49.5%. Also, the outcome in test [1] was inactive.

`O=C1C=CC(=O)c2c(O)cccc21` yielded an inhibition against Papain (Carica papaya) [2] of 60.4%. Besides, in test [1], the outcome was inactive. For `CCOC(=O)[C@H](Cc1ccccc1)NC1=C(Cl)C(=O)c2ccccc2C1=O`, the result in test [1] was inactive. Still for that read-out and setting: then `CC(=O)Oc1cccc2c1C(=O)C=CC2=O`, with “inactive”.

The compound `CCOC(=O)CNC1=C(Br)C(=O)c2ccccc2C1=O` returned a Kinact on Cathepsin B (Bos taurus) of 55.9 µM. Moreover, the result in test [1] was inactive. Regarding `CNC1=CC(=O)c2ccccc2C1=O`, the result in test [1] was inactive. At Papain (Carica papaya) [3], `O=C1C=C(O)C(=O)c2ccccc21` came in with an inhibition of 82%. Moreover, in test [1], the result was inactive. Take `CCOC(=O)CNC1=C(Cl)C(=O)c2ccccc2C1=O`: in test [1], the outcome was inactive. On the same count and under the same terms, then `CNC1=C(Br)C(=O)c2ccccc2C1=O`, with “inactive”. The same measure, in the same setting: as for `CC1=CC(=O)c2ccccc2C1=O`, the entry is “inactive”; as for `O=C1C=C(Br)C(=O)c2ccccc21`, “inactive”.
